We go through five molecules from PMC3383025 (Molecular Cancer Therapeutics, 2009).

The test system of one series is AR protein. The experiment in a line: Western blot analysis of AR protein. Conditions: LNCaP cells; for AR Protein (% of control): after 24 h of exposure to 1 µmol/L. Format: cell-based, human. Background: In western blotting, separated proteins are transferred to a membrane and probed.
Another series has as its system LAPC-4. In words: Clonogenic survival assay. It counts as cell-based, human. Conditions: loss of 50% clonogenic ability after 48 h exposure.
The subject of another series is CWR22Rv1. In words: Clonogenic survival assay. Conditions: loss of 50% clonogenic ability after 48 h exposure. It counts as cell-based, human.
A further series relates to MDA-PC-2b. In words: Clonogenic survival assay. Format: cell-based, human. Conditions: loss of 50% clonogenic ability after 48 h exposure.
The test system of the next series is VCaP. In words: Clonogenic survival assay. It counts as cell-based, human. Conditions: loss of 50% clonogenic ability after 48 h exposure.
Series [1] concerns LNCaP cells. In words: Intracellular free Ca+2. Format: cell-based, human. Conditions: for Intracellular free calcium: 10 min after exposure to 1 µmol/L, starting concentration ~40 nmol/L.
The next series relates to LNCaP. In words: Clonogenic survival assay. Format: cell-based, human. Conditions: for Killing ability LD50: loss of 50% clonogenic ability after 48 h exposure; for CC50: read-out: Cell death of LNCaP LC50.
The subject of another series is total protein synthesis. In words: Total protein synthesis, S35-methionine incorporation. Format: cell-based, human. Conditions: LNCaP; at 24 hours post-TG exposure. In short, it runs like this: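 LNCaP cells were treated for 6 or 24 h (1 µmol/L test compound) and labelled with S³⁵-methionine for 30 min before lysis. Incorporation was measured as TCA-precipitable counts and expressed per cell as percent of incorporation in exponentially growing untreated cells.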

For series [2], the system named is androgen ablation refractory human prostate cancer lines. In words: Clonogenic survival assay, each of the five lines. It counts as cell-based. Conditions: LNCaP, LAPC-4, VCaP, MDA-PCa-2b, CWR22Rv1. The essentials: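 Clonogenic survival of each prostate cancer line after 48 h exposure to a concentration series of test compound. LD₅₀ is the nmol/L concentration causing 50% loss of clonogenic ability.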

A further series has as its system AR mRNA. In words: AR mRNA by reverse transcription-PCR. Format: cell-based, human. Conditions: LNCaP, LAPC-4 and CWR22Rv1 cells; 1 µmol/L TG, various times.
Series [3] relates to AR-specific protein synthesis. Format: cell-based, human. The essentials:
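LNCaP cells exposed to 1 µmol/L test compound for 6 or 24 h, then pulsed with S³⁵-methionine for 30 min before lysis. AR was immunoprecipitated from an aliquot of the labelled total protein with N-20 anti-AR antibody and Protein-A agarose beads, then Western blotted. AR-associated radioactivity was captured on X-ray film and quantitated by imaging.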

The test system of series [4] is LNCaP cells. The experiment in a line: Percentage of cells in cycle, Ki67 flow cytometry. Format: cell-based, human. Conditions: TG exposure, untreated 91% ± 2%. (In general: In flow cytometry, cells or beads pass a laser one at a time.)
Series [5] deals with IRE1-dependent XBP-1 processing. The experiment in a line: ER stress: IRE1-dependent XBP-1/venus processing, fluorescent cells. Format: cell-based, human.
Series [6] deals with rabbit skeletal muscle SERCA pump (Oryctolagus cuniculus, UniProt P04191). The experiment in a line: SERCA pump activity inhibition. Format: biochemical.
rabbit skeletal muscle SERCA pump, sequence (P04191 1-994 isoform P04191-2): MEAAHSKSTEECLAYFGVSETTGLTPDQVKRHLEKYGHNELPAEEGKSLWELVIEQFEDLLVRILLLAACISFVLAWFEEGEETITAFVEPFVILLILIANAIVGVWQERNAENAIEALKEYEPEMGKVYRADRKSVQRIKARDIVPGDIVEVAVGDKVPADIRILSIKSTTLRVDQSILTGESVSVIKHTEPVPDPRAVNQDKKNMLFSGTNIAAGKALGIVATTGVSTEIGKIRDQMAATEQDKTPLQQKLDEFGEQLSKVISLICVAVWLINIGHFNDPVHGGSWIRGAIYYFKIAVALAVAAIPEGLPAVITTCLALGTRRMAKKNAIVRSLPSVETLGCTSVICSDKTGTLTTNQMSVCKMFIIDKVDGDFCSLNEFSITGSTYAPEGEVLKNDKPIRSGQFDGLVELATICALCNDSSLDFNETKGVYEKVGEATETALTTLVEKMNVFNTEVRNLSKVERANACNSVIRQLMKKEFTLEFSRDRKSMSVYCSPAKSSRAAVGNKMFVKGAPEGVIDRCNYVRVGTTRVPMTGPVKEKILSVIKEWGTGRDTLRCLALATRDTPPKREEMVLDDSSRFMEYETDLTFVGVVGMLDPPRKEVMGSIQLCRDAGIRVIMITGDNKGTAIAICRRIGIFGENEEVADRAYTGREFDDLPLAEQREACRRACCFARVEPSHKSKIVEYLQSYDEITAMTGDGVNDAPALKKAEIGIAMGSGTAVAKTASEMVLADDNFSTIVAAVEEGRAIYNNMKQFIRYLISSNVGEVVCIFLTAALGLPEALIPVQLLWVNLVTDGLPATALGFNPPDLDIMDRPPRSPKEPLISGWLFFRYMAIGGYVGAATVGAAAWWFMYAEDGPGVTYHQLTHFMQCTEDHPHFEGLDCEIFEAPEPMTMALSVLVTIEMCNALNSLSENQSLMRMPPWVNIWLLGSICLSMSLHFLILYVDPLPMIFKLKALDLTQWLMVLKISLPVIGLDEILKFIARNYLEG
The subject of series [7] is LNCaP cells. Conditions: over the next 18 to 36 hours after return to baseline; cited from earlier work.
For series [8] the following is noted: cited from earlier work.

Where “and” joins values, the source holds several entries; their conditions need not be identical. Equal entries are not always repeated. Where two headings read alike, the source gives them in different places. A value given as a limit tells only on which side of the number the result lay.

As for alanyl-12ADT [Analog A12ADT], the “AR Protein (% of control)” value with AR protein is given as 15 ± 4 % of control. Moreover, the “Killing ability LD50” value with LAPC-4 came out at 28 ± 7 nmol/L; in the series on CWR22Rv1 it was 38 ± 11 nmol/L; in the series with MDA-PC-2b it was 40 ± 6 nmol/L; in the series on VCaP, 23 ± 9 nmol/L; in the series with LNCaP (LNCaP), 8 ± 4 nmol/L. Besides, the Intracellular free calcium in the series with LNCaP cells [1] is reported as 410 ± 45 nmol/L. The CC50 with LNCaP (after 48 h of exposure) amounted to 8 ± 4 nM.
On to `C/C=C(/C)C(=O)O[C@H]1C(C)=C2[C@H]([C@@H]1OC(=O)CCCCCCC)[C@@](C)(OC(C)=O)C[C@H](OC(=O)CCC)[C@@]1(O)[C@H]2OC(=O)[C@@]1(C)O` [TG, Thapsigargin, reference compound], for which the “AR Protein (% of control)” value with AR protein is 10 ± 2 % of control. Moreover, in the series on AR protein (by 24 hours of TG exposure), the “depletion of AR protein” value is listed as 90%. Also, the “Killing ability LD50” value is 25 ± 6 nmol/L in the series on LAPC-4; 38 ± 9 nmol/L in the series on CWR22Rv1; 43 ± 12 nmol/L with MDA-PC-2b; 20 ± 7 nmol/L in the series on VCaP; 10 nmol/L and 10 ± 5 nmol/L in the series with LNCaP (LNCaP). In addition, the “inhibition of general protein synthesis” value with total protein synthesis is above 60%. Also, in series [2], the “LD50 for each of the lines” value is listed as below 100 nmol/L. In the series with AR mRNA, the “change in AR mRNA” value is on record as “no change”. In addition, the “decrease in rate of AR-specific protein synthesis” value in series [3] (LNCaP cells, 1 µmol/L TG) is recorded as above 90%. For the same molecule, the “inhibition of AR-specific protein synthesis” value in series [3] (LNCaP, at 24 hours post-TG exposure) is reported as above 90%. Besides, the “Ki67+ cells” value was 25% ± 8% in the series on LNCaP cells [4] (24 hours) and above 10% in the series on LNCaP cells [4] (48 hours). The “percent of fluorescent (ER-stressed) cells” value in series [5] (XBP-1/venus-transfected LNCaP and CWR22Rv1, 500 µmol/L TG, by 24 hours) is recorded as above 80%. Besides, inhibition in series [6] was half-maximal at 13 ± 2 nM (IC50). The “delayed sustained increase in Cai” value with LNCaP cells [7] is above 1 µmol/L. Besides, the “host toxicity on systemic administration” value in [8] is recorded as “cannot be given systemically without host toxicity”. Further, the Intracellular free calcium in the series with LNCaP cells [1] was 441 ± 35 nmol/L. Further, the “initial increase in Cai” value in the series on LNCaP cells [1] (from ~40 nmol/L, within minutes) is reported as above 300 nmol/L. Moreover, in the series with LNCaP (Homo sapiens, LNCaP, 48 h), the CC50 is 10 ± 5 nM.
Consider leucyl-12ADT [Analog L12ADT], for which the “AR Protein (% of control)” value with AR protein is 8 ± 4 % of control. The “Killing ability LD50” value with LAPC-4 turned out to be 32 ± 9 nmol/L; in the series with CWR22Rv1 it was 34 ± 16 nmol/L; with MDA-PC-2b it was 42 ± 5 nmol/L; with VCaP, 25 ± 11 nmol/L; in the series on LNCaP (LNCaP) it was 14 ± 8 nmol/L. The “cells with IRE1-dependent XBP-1 processing (flow cytometric GFP)” value in series [5] (LNCaP, 500 nmol/L, within 24 h) is given as “all cells”. The Intracellular free calcium in the series with LNCaP cells [1] is listed as 414 ± 44 nmol/L. The CC50 in the series with LNCaP (after 48 h of exposure) turned out to be 14 ± 8 nM.
With `C/C=C(/C)C(=O)O[C@H]1C(C)=C2[C@H]([C@@H]1OC(=O)CCCCCCC)[C@@](C)(OC(C)=O)C[C@H](OC(=O)CCCCCCCCCCCN)[C@@]1(O)[C@H]2OC(=O)[C@@]1(C)O` [Analog 12ADT, 8-O-(12-dodecanyl)-8-O-debutanoyl TG], in the series with AR protein, the “AR Protein (% of control)” value is 14 ± 3 % of control. Also, the “Killing ability LD50” value in the series with LAPC-4 was 80 ± 19 nmol/L; with CWR22Rv1, 85 ± 27 nmol/L; in the series with MDA-PC-2b, 95 ± 35 nmol/L; with VCaP, 67 ± 25 nmol/L; in the series with LNCaP (LNCaP), 55 ± 12 nmol/L. In addition, the “host toxicity on systemic administration” value in [8] is “cannot be given systemically without host toxicity”. Moreover, in the series with LNCaP cells [1], the Intracellular free calcium is recorded as 369 ± 23 nmol/L. Also, in the series on LNCaP (after 48 h of exposure), the CC50 was 55 ± 12 nM.
With `C/C=C(/C)C(=O)O[C@H]1C(C)=C2[C@H]([C@@H]1OC(=O)CCCCCCC)[C@@](C)(OC(C)=O)C[C@H](OC(=O)CCCCCCCCCCCNC(=O)C[C@H](N)C(=O)O)[C@@]1(O)[C@H]2OC(=O)[C@@]1(C)O` [Analog D12ADT, asparty-12ADT], the “AR Protein (% of control)” value in the series with AR protein is recorded as 11 ± 6 % of control. Besides, the “Killing ability LD50” value with LAPC-4 is reported as 55 ± 9 nmol/L; in the series on CWR22Rv1, 39 ± 7 nmol/L; in the series with MDA-PC-2b, 51 ± 12 nmol/L; with VCaP it was 70 ± 18 nmol/L; in the series on LNCaP (LNCaP), 40 ± 12 nmol/L. Also, the Intracellular free calcium in the series with LNCaP cells [1] came out at 385 ± 40 nmol/L. Moreover, the CC50 with LNCaP (after 48 h of exposure) was found to be 40 ± 12 nM.

For orientation: IC50 means the concentration at which inhibition is half-maximal. Lower therefore signals higher potency.
